Data from ChEMBL document CHEMBL5247575 (J Med Chem, 2018).
Converted amounts (≈) assume the structure as drawn.

Experiments:
Acinetobacter baumannii [1] = assay: Antibacterial activity against ADC deleted Acinetobacter baumannii transfected with pWH1266 OXA-23 by broth microdilution method; type: functional
Pseudomonas aeruginosa [2] = assay: Antibacterial activity against Pseudomonas aeruginosa 776 by broth microdilution method; type: functional
Pseudomonas aeruginosa [3] = assay: Synergistic antibacterial activity against Pseudomonas aeruginosa 715 assessed as cefepime MIC at 8 ug/ml by broth microdilution method; type: functional; settings: dose 8 µg/ml
Pseudomonas aeruginosa [4] = assay: Synergistic antibacterial activity against Pseudomonas aeruginosa 776 assessed as cefepime MIC at 8 ug/ml by broth microdilution method; type: functional; settings: dose 8 µg/ml
Bacteria [5] = assay: Inhibition of bacteria OXA-48 assessed as second order rate constant K2/K using nitrocefin as substrate
Bacteria [6] = assay: Inhibition of bacteria KPC-2 assessed as Koff rate using nitrocefin as substrate incubated for 30 mins
Bacteria [7] = assay: Inhibition of bacteria PDC-3 assessed as Koff rate using nitrocefin as substrate incubated for 30 mins
Bacteria [8] = assay: Inhibition of bacteria OXA-48 assessed as Koff rate using nitrocefin as substrate incubated for 30 mins
Klebsiella pneumoniae [9] = assay: Antibacterial activity against Klebsiella pneumoniae 440/1360 producing KPC-2 by broth microdilution method; type: functional
Klebsiella pneumoniae [10] = assay: Antibacterial activity against Klebsiella pneumoniae 11978 producing OXA-48 by broth microdilution method; type: functional
Klebsiella pneumoniae [11] = assay: Antibacterial activity against Klebsiella pneumoniae CAV 1636 producing OXA-181 by broth microdilution method; type: functional
Klebsiella pneumoniae [12] = assay: Antibacterial activity against Klebsiella pneumoniae CAV 1543 producing OXA-48 by broth microdilution method; type: functional
Klebsiella pneumoniae [13] = assay: Antibacterial activity against Klebsiella pneumoniae NY BS producing OXA-232 by broth microdilution method; type: functional
Klebsiella pneumoniae [14] = assay: Antibacterial activity against Klebsiella pneumoniae jefferson 1773 producing OXA-181 by broth microdilution method; type: functional
Bacteria [15] = test system: Bacteria
Bacteria [16] = test system: Bacteria; remark: listed apart in the source
Klebsiella pneumoniae [17] = assay: Antibacterial activity against Klebsiella pneumoniae 901/1860 producing KPC-3 by broth microdilution method; type: functional
Klebsiella pneumoniae [18] = assay: Antibacterial activity against Klebsiella pneumoniae 935/1884 producing KPC-3 by broth microdilution method; type: functional
Klebsiella pneumoniae [19] = assay: Antibacterial activity against Klebsiella pneumoniae 977/1916 producing KPC-3 by broth microdilution method; type: functional
Klebsiella pneumoniae [20] = assay: Antibacterial activity against Klebsiella pneumoniae 1084/1957 producing KPC-3 by broth microdilution method; type: functional
Klebsiella pneumoniae [21] = assay: Antibacterial activity against Klebsiella pneumoniae 1108/1989 producing KPC-3 by broth microdilution method; type: functional
Klebsiella pneumoniae [22] = assay: Synergistic antibacterial activity against Klebsiella pneumoniae jefferson 1773 producing OXA-181 assessed as meropenem MIC at 8 ug/ml by broth microdilution method; type: functional; settings: dose 8 µg/ml
Acinetobacter baumannii [23] = assay: Antibacterial activity against Acinetobacter baumannii NCTC 13301 producing OXA-23/51 infected in sc dosed Swiss albino mouse administered 1 hr post infection and measured upto 7 days; type: functional; settings: NCTC 13301, 168 h, time <= 7 day; for ED50: read-out: PD50
How it was run: (§1)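 Peritonitis model: male and female Swiss albino mice infected intraperitoneally with 3.5×10^5 to 3×10^6 CFU/mouse in 5% hog gastric mucin (lethal to untreated mice within 24 h). […] Survival followed 7 days; PD50/PD90 by probit analysis.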

Acinetobacter baumannii [24] = assay: Antibacterial activity against Acinetobacter baumannii NCTC 13303 producing OXA-26/51 infected in sc dosed Swiss albino mouse administered 1 hr post infection and measured upto 7 days; type: functional; settings: NCTC 13303, 168 h, time <= 7 day; how it was run: as §1
Escherichia coli = assay: Antibacterial activity against Escherichia coli DH10B transfected with pBC SK (-) KPC-2 by broth microdilution method; type: functional
Pseudomonas aeruginosa [25] = assay: Antibacterial activity against Pseudomonas aeruginosa 795 by broth microdilution method; type: functional
[26] = Inhibition of bacteria OXA-48 assessed as apparent inhibition constant using nitrocefin as substrate
[27] = Binding affinity to bacteria OXA-48 assessed as dissociation constant
Acinetobacter baumannii [28] = assay: Synergistic antibacterial activity against Acinetobacter baumannii NCTC 13301 producing OXA-23/51 infected in sc dosed Swiss albino mouse assessed as cefepime MIC at 8 ug/ml administered 1 hr post infection and measured upto 7 days; type: functional; settings: NCTC 13301, 168 h, dose 8 µg/ml, time <= 7 day
Acinetobacter baumannii [29] = assay: Synergistic antibacterial activity against Acinetobacter baumannii NCTC 13301 producing OXA-23/51 infected in sc dosed Swiss albino mouse assessed as meropenem MIC at 8 ug/ml administered 1 hr post infection and measured upto 7 days; type: functional; settings: NCTC 13301, 168 h, dose 8 µg/ml, time <= 7 day
Acinetobacter baumannii [30] = assay: Synergistic antibacterial activity against Acinetobacter baumannii NCTC 13301 producing OXA-23/51 infected in sc dosed Swiss albino mouse assessed as tigecycline MIC at 8 ug/ml administered 1 hr post infection and measured upto 7 days; type: functional; settings: NCTC 13301, 168 h, dose 8 µg/ml, time <= 7 day
Acinetobacter baumannii [31] = assay: Synergistic antibacterial activity against Acinetobacter baumannii NCTC 13301 producing OXA-23/51 infected in sc dosed Swiss albino mouse assessed as colistin MIC at 8 ug/ml administered 1 hr post infection and measured upto 7 days; type: functional; settings: NCTC 13301, 168 h, dose 8 µg/ml, time <= 7 day
Acinetobacter baumannii [32] = assay: Synergistic antibacterial activity against Acinetobacter baumannii NCTC 13303 producing OXA-26/51 infected in sc dosed Swiss albino mouse assessed as cefepime MIC at 8 ug/ml administered 1 hr post infection and measured upto 7 days; type: functional; settings: NCTC 13303, 168 h, dose 8 µg/ml, time <= 7 day
Acinetobacter baumannii [33] = assay: Synergistic antibacterial activity against Acinetobacter baumannii NCTC 13303 producing OXA-26/51 infected in sc dosed Swiss albino mouse assessed as meropenem MIC at 8 ug/ml administered […] post infection and measured upto 7 days; type: functional; settings: NCTC 13303, 168 h, dose 8 µg/ml, time <= 7 day
Acinetobacter baumannii [34] = assay: Synergistic antibacterial activity against Acinetobacter baumannii NCTC 13303 producing OXA-26/51 infected in sc dosed Swiss albino mouse assessed as colistin MIC at 8 ug/ml administered […] post infection and measured upto 7 days; type: functional; settings: NCTC 13303, 168 h, dose 8 µg/ml, time <= 7 day
Acinetobacter baumannii [35] = assay: Synergistic antibacterial activity against Acinetobacter baumannii SL46 producing OXA-23/51 infected in sc dosed Swiss albino mouse assessed as cefepime MIC at 8 ug/ml administered 1 hr post infection and measured upto 7 days; type: functional; settings: SL46, 168 h, dose 8 µg/ml, time <= 7 day
Acinetobacter baumannii [36] = assay: Synergistic antibacterial activity against Acinetobacter baumannii SL46 producing OXA-23/51 infected in sc dosed Swiss albino mouse assessed as meropenem MIC at 8 ug/ml administered 2 hrs post infection and measured upto 7 days; type: functional; settings: SL46, 168 h, dose 8 µg/ml, time <= 7 day
Acinetobacter baumannii [37] = assay: Antibacterial activity against Acinetobacter baumannii SL46 producing OXA-23/51 infected in sc dosed Swiss albino mouse administered 1 hr post infection and measured upto 7 days; settings: SL46, 168 h
Acinetobacter baumannii [38] = assay: Antibacterial activity against Acinetobacter baumannii NCTC 13303 producing OXA-26/51 infected in sc dosed Swiss albino mouse administered 1 hr post infection and measured upto 7 days; settings: NCTC 13303, 168 h

Compound	MIC (Pseudomonas aeruginosa [2]) [µg/mL]	MIC (Pseudomonas aeruginosa [3]) [µg/mL]	MIC (Pseudomonas aeruginosa [4]) [µg/mL]	K (Bacteria [5])	K (Bacteria [8])	MIC (Klebsiella pneumoniae [10]) [µg/mL]	MIC (Klebsiella pneumoniae [11]) [µg/mL]	MIC (Klebsiella pneumoniae [14]) [µg/mL]	T1/2 (Bacteria [15]) [h]	T1/2 (Bacteria [16]) [h]	MIC (Klebsiella pneumoniae [22]) [µg/mL]	ED90 (Acinetobacter baumannii [23]) [mg/kg]	ED50 (Acinetobacter baumannii [23]) [mg/kg]	MIC (Escherichia coli) [µg/mL]	MIC (Pseudomonas aeruginosa [25]) [µg/mL]	other results
O=C(NNC(=O)[C@@H]1CC[C@@H]2CN1C(=O)N2OS(=O)(=O)O)[C@@H]1CCNC1	8 (≈ 21.2 µM)	0.25	0.25	–	–	–	–	–	–	–	–	–	–	–	–	MIC (Acinetobacter baumannii [1]): 16 µg/mL (≈ 42.4 µM)
NC(=O)[C@@H]1CC[C@@H]2CN1C(=O)N2OS(=O)(=O)[O-].[Na+] [AVIBACTAM SODIUM]	–	–	–	1.4 10^3/M/s	1.2 10^-5/s	> 16	> 16	> 16	23.9	30.4	–	–	–	–	–	K (Bacteria [6]): 1.4 10^-4/s; K (Bacteria [7]): 8 10^-4/s; MIC (Klebsiella pneumoniae [9]): > 16 µg/mL; MIC (Klebsiella pneumoniae [12]): > 16 µg/mL; MIC (Klebsiella pneumoniae [13]): > 16 µg/mL
O=C(NNC(=O)[C@@H]1CC[C@@H]2CN1C(=O)N2OS(=O)(=O)O)[C@@H]1CCCNC1 [ZIDEBACTAM]	–	–	16	–	–	> 16	> 16	> 16	–	–	≤ 0.12	52.3	23.2	–	–	MIC (Klebsiella pneumoniae [17]): > 16 µg/mL; MIC (Klebsiella pneumoniae [18]): > 16 µg/mL; MIC (Klebsiella pneumoniae [19]): > 16 µg/mL; MIC (Klebsiella pneumoniae [20]): > 16 µg/mL; MIC (Klebsiella pneumoniae [21]): > 16 µg/mL; ED90 (Acinetobacter baumannii [24]): 23.2 mg/kg; ED50 (Acinetobacter baumannii [24]; read-out: PD50): < 23.2 mg/kg
O.O=C(NC1CCNCC1)[C@@H]1CC[C@@H]2CN1C(=O)N2OS(=O)(=O)O [RELEBACTAM]	> 16	–	–	–	–	–	–	–	–	–	–	–	–	> 16	> 16	–
N#C[C@@H]1CC[C@@H]2CN1C(=O)N2OS(=O)(=O)[O-].[Na+]	–	> 16	–	6.4 10^5/M/s	9 10^-4/s	–	–	–	0.383	0.483	0.25	23.7	16.3	> 16	> 16	Ki [26]: 290 nM; Kd [27]: 1.4 nM; MIC (Acinetobacter baumannii [28]): > 256 µg/mL; MIC (Acinetobacter baumannii [29]): 1 µg/mL; MIC (Acinetobacter baumannii [30]): 1 µg/mL; MIC (Acinetobacter baumannii [31]): 1 µg/mL; MIC (Acinetobacter baumannii [32]): 64 µg/mL; MIC (Acinetobacter baumannii [33]): 256 µg/mL; MIC (Acinetobacter baumannii [34]): 0.5 µg/mL; MIC (Acinetobacter baumannii [35]): > 512 µg/mL; MIC (Acinetobacter baumannii [36]): 64 µg/mL; ED90 (Acinetobacter baumannii [37]): 66.2 mg/kg; ED50 (Acinetobacter baumannii [37]; read-out: PD50): 24.9 mg/kg; ED90 (Acinetobacter baumannii [38]): 49.4 mg/kg; ED50 (Acinetobacter baumannii [38]; read-out: PD50): 24 mg/kg
